Reference: ChEMBL document CHEMBL5058577, “EUbOPEN Chemogenomics Library 2 (Multiplex)” (2022)

Tested on: HEK-293T
Test: Multiplex assay against HEK293T
Assay type: toxicity, cell-based
Conditions: human
Procedure, shortened: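 Cells were classed with CellPathfinder machine-learning gating, first as Hoechst high-intensity objects or normal cells, then (normal cells) as healthy, pyknosed or fragmented nuclei, and finally (pyknosed cells) as mitotic or apoptotic. Staining of live cells at seeding used Hoechst33342, BioTracker Green Microtubule Cytoskeleton Dye, MitoTracker Red and Annexin V Alexa Fluor 680, with imaging on a CQ1 microscope at 37°C and 5% CO2 after compound addition. Tubulin, mitochondrial-mass and membrane-permeability phenotypes are per cents of healthy-nucleus cells.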

[1] = 12 h, 1 µM, compound concentration 1 uM, replicate 1
[2] = 12 h, 1 µM, compound concentration 1 uM, replicate 2
[3] = 12 h, 10 µM, compound concentration 10 uM, replicate 1
[4] = 12 h, 10 µM, compound concentration 10 uM, replicate 2
[5] = 24 h, 1 µM, compound concentration 1 uM, replicate 1
[6] = 24 h, 1 µM, compound concentration 1 uM, replicate 2
[7] = 24 h, 10 µM, compound concentration 10 uM, replicate 1
[8] = 24 h, 10 µM, compound concentration 10 uM, replicate 2
[9] = 48 h, 1 µM, compound concentration 1 uM, replicate 1
[10] = 48 h, 1 µM, compound concentration 1 uM, replicate 2
[11] = 48 h, 10 µM, compound concentration 10 uM, replicate 1
[12] = 48 h, 10 µM, compound concentration 10 uM, replicate 2

Cl.NCCc1ccc(O)c(O)c1 [DOPAMINE HYDROCHLORIDE]
Population Apoptotic (%) [1]: 31%
Population Fragmented Nuclei (%) [1]: 6%
Population Healthy Nuclei (%) [1]: 77%
Population Hoechst High Intensity Objects (%) [1]: 10%
Population Membrane Permeable-Phenotype (%) [1]: 0%
Population Mitochondria Different-Phenotype (%) [1]: 54%
Population Mitotic Cells (%) [1]: 68%
Population Normal (%) [1]: 89%
Population Pyknosed Nuclei (%) [1]: 16%
Population Tubulin-Different-Phenotype (%) [1]: 36%
Total Cell Count [1]: 324
Population Apoptotic (%) [2]: 54%
Population Fragmented Nuclei (%) [2]: 7%
Population Healthy Nuclei (%) [2]: 78%
Population Hoechst High Intensity Objects (%) [2]: 6%
Population Mitochondria Different-Phenotype (%) [2]: 58%
Population Mitotic Cells (%) [2]: 46%
Population Normal (%) [2]: 93%
Population Pyknosed Nuclei (%) [2]: 14%
Population Tubulin-Different-Phenotype (%) [2]: 18%
Total Cell Count [2]: 372
Population Apoptotic (%) [3]: 46%
Population Fragmented Nuclei (%) [3]: 5%
Population Healthy Nuclei (%) [3]: 77%
Population Hoechst High Intensity Objects (%) [3]: 6%
Population Membrane Permeable-Phenotype (%) [3]: 0%
Population Mitochondria Different-Phenotype (%) [3]: 57%
Population Mitotic Cells (%) [3]: 53%
Population Normal (%) [3]: 93%
Population Pyknosed Nuclei (%) [3]: 17%
Population Tubulin-Different-Phenotype (%) [3]: 43%
Total Cell Count [3]: 344
Population Apoptotic (%) [4]: 37%
Population Healthy Nuclei (%) [4]: 83%
Population Hoechst High Intensity Objects (%) [4]: 5%
Population Mitochondria Different-Phenotype (%) [4]: 51%
Population Mitotic Cells (%) [4]: 62%
Population Normal (%) [4]: 94%
Population Pyknosed Nuclei (%) [4]: 11%
Population Tubulin-Different-Phenotype (%) [4]: 23%
Total Cell Count [4]: 413
Population Apoptotic (%) [5]: 44%
Population Fragmented Nuclei (%) [5]: 9%
Population Healthy Nuclei (%) [5]: 76%
Population Hoechst High Intensity Objects (%) [5]: 4%
Population Membrane Permeable-Phenotype (%) [5]: 1%
Population Mitochondria Different-Phenotype (%) [5]: 40%
Population Mitotic Cells (%) [5]: 55%
Population Normal (%) [5]: 95%
Population Pyknosed Nuclei (%) [5]: 13%
Population Tubulin-Different-Phenotype (%) [5]: 19%
Total Cell Count [5]: 451
Population Apoptotic (%) [6]: 20%
Population Fragmented Nuclei (%) [6]: 8%
Population Healthy Nuclei (%) [6]: 85%
Population Hoechst High Intensity Objects (%) [6]: 5%
Population Membrane Permeable-Phenotype (%) [6]: 0%
Population Mitochondria Different-Phenotype (%) [6]: 46%
Population Mitotic Cells (%) [6]: 79%
Population Normal (%) [6]: 94%
Population Pyknosed Nuclei (%) [6]: 5%
Population Tubulin-Different-Phenotype (%) [6]: 11%
Total Cell Count [6]: 478
Population Apoptotic (%) [7]: 39%
Population Fragmented Nuclei (%) [7]: 7%
Population Healthy Nuclei (%) [7]: 79%
Population Hoechst High Intensity Objects (%) [7]: 5%
Population Membrane Permeable-Phenotype (%) [7]: 0%
Population Mitochondria Different-Phenotype (%) [7]: 36%
Population Mitotic Cells (%) [7]: 60%
Population Normal (%) [7]: 94%
Population Pyknosed Nuclei (%) [7]: 12%
Population Tubulin-Different-Phenotype (%) [7]: 23%
Total Cell Count [7]: 393
Population Apoptotic (%) [8]: 38%
Population Fragmented Nuclei (%) [8]: 9%
Population Healthy Nuclei (%) [8]: 83%
Population Mitochondria Different-Phenotype (%) [8]: 40%
Population Mitotic Cells (%) [8]: 61%
Population Pyknosed Nuclei (%) [8]: 7%
Population Tubulin-Different-Phenotype (%) [8]: 15%
Total Cell Count [8]: 533
Population Apoptotic (%) [9]: 19%
Population Fragmented Nuclei (%) [9]: 14%
Population Healthy Nuclei (%) [9]: 78%
Population Hoechst High Intensity Objects (%) [9]: 4%
Population Membrane Permeable-Phenotype (%) [9]: 1%
Population Mitochondria Different-Phenotype (%) [9]: 23%
Population Mitotic Cells (%) [9]: 80%
Population Normal (%) [9]: 95%
Population Pyknosed Nuclei (%) [9]: 7%
Population Tubulin-Different-Phenotype (%) [9]: 14%
Total Cell Count [9]: 785
Population Apoptotic (%) [10]: 23%
Population Fragmented Nuclei (%) [10]: 10%
Population Healthy Nuclei (%) [10]: 81%
Population Membrane Permeable-Phenotype (%) [10]: 0%
Population Mitochondria Different-Phenotype (%) [10]: 20%
Population Mitotic Cells (%) [10]: 76%
Population Tubulin-Different-Phenotype (%) [10]: 7%
Total Cell Count [10]: 638
Population Apoptotic (%) [11]: 30%
Population Fragmented Nuclei (%) [11]: 14%
Population Healthy Nuclei (%) [11]: 79%
Population Hoechst High Intensity Objects (%) [11]: 3%
Population Membrane Permeable-Phenotype (%) [11]: 0%
Population Mitochondria Different-Phenotype (%) [11]: 24%
Population Mitotic Cells (%) [11]: 70%
Population Normal (%) [11]: 96%
Population Pyknosed Nuclei (%) [11]: 6%
Population Tubulin-Different-Phenotype (%) [11]: 13%
Total Cell Count [11]: 660
Population Apoptotic (%) [12]: 17%
Population Fragmented Nuclei (%) [12]: 12%
Population Healthy Nuclei (%) [12]: 83%
Population Hoechst High Intensity Objects (%) [12]: 1%
Population Mitochondria Different-Phenotype (%) [12]: 17%
Population Mitotic Cells (%) [12]: 82%
Population Normal (%) [12]: 98%
Population Pyknosed Nuclei (%) [12]: 4%
Population Tubulin-Different-Phenotype (%) [12]: 7%
Total Cell Count [12]: 859
